Results published in PMC4071626 (MedChemComm, 2013).

Experiments:
Δ49N CHKA2 = Δ49N CHKA2 (Homo sapiens, UniProt P35790); experiment: Lineweaver-Burk reaction kinetics against Δ49N CHKA2; type: biochemical; details: 0.1, 1 or 10 μM inhibitor; choline or ATP varied, the other kept at KM
In short: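 Δ49N CHKA2 reaction kinetics run without inhibitor or with test compound at 0.1, 1 or 10 μM. Choline varied with ATP fixed at KM, or ATP varied with choline fixed at KM; double-reciprocal (Lineweaver–Burk) plots used to assign inhibition type versus each substrate.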

[1] = tested on: CHK reaction in HCT-116 cells; experiment: Inhibition of [3H]PCho formation from [3H]Cho in whole HCT-116 cells; type: cell-based, human; details: HCT-116 cells incubated with [3H]Cho
In short: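 HCT-116 cells incubated with [3H]Cho plus test compound over a range of concentrations; [3H]PCho formed from [3H]Cho measured to follow dose-dependent change in cellular choline phosphorylation.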

Sequence of Δ49N CHKA2 (P35790 50-457 limits assumed, stated change not applied): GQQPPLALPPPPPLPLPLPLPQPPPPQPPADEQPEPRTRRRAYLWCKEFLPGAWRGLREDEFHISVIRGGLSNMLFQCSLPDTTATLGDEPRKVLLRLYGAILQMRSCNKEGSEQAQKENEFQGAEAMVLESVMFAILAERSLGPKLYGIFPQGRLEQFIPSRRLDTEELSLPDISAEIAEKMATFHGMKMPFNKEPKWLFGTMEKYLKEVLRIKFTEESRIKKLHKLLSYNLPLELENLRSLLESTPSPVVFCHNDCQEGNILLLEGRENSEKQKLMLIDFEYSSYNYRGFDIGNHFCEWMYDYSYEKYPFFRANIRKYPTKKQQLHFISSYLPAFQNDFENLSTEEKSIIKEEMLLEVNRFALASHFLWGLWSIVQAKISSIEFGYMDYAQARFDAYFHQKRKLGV

| Compound | Type of inhibition (Lineweaver-Burk plots) (Δ49N CHKA2) | Concentration above which [3H]PCho formation is inhibited >75% [1] |
| --- | --- | --- |
| CN(C)c1cc[n+](CCCCCCCCCCCC[n+]2ccc(N(C)C)cc2)cc1.[Br-].[Br-] [Compound 8] | competitive with choline, but not with ATP | above 6.5 ± 4 μM |
| CN(C)c1cc[n+](CCCCCCCCCCCCn2cnc3c(N)ncnc32)cc1.[Br-] [Compound 12] | mixed type of inhibition |  |
| CN(C)c1cc[n+](CCCCCCCCCCCCCC[n+]2ccc(N(C)C)cc2)cc1.[Br-].[Br-] [Compound 13] |  | > 2.4 ± 1 µM |
